Reference: PMC5598371 (Toxicology Reports, 2015)

Columns and labels:
HSC-3 = details: read-out: 50% cytotoxic concentration (CC50); HSC-3, derived from tongue; cited from earlier work
[1] = Cytotoxic activity, MTT method; type: cell-based; details: human, oral keratinocytes (HOK), normal epithelial cells
Summary of the method: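 HOK grown in keratinocyte growth supplement medium, harvested with 0.25% trypsin-0.025% EDTA. Seeded at 2.5 × 10^3 cells/0.1 ml, grown 48 h, then medium replaced with fresh medium containing test compound dilutions (80 mM DMSO stocks; final DMSO usually below […]) or matched DMSO vehicle. After incubation, 0.2 mg/ml MTT for 3 h, DMSO lysis, A540. CC50 from dose–response curve.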

[2] = test system: Gingival fibroblast (HGF); details: read-out: 50% cytotoxic concentration (CC50), normal (C); cited from earlier work
[3] = test system: HGF/HPLF/HPC vs human OSCC cell lines; details: mean CC50 HGF/HPLF/HPC / mean CC50 OSCC lines; cited from earlier work
HSC-2 = details: read-out: 50% cytotoxic concentration (CC50); HSC-2, derived from tongue; cited from earlier work
[4] = Cytotoxic activity, MTT method; type: cell-based; details: human
[5] = test system: Periodontal ligament fibroblast (HPLF); details: read-out: 50% cytotoxic concentration (CC50), normal; cited from earlier work
Ca9-22 = details: read-out: 50% cytotoxic concentration (CC50); Ca9-22, derived from gingiva (A); cited from earlier work
[6] = test system: HGF/HPLF/HPC vs human OSCC cell lines; experiment: Tumor-specificity; type: cell-based; details: TS x (1/B) x 100; HGF/HPLF/HPC as normal cells
[7] = test system: HOK vs human OSCC cell lines; experiment: Tumor-specificity; type: cell-based; details: for Tumor-specificity index (TS) E/B: CC50 HOK / mean CC50 OSCC lines; for Potency-selectivity expression (PSE) E/B^2: TS x (1/B) x 100, HOK as normal cells
HSC-4 = details: read-out: 50% cytotoxic concentration (CC50); HSC-4, derived from tongue; cited from earlier work
Pulp cell (HPC) = details: read-out: 50% cytotoxic concentration (CC50), normal; cited from earlier work
[8] = test system: HGEP vs human OSCC cell lines; experiment: Tumor-specificity; type: cell-based; details: for Tumor-specificity index (TS) F/B: CC50 HGEP / mean CC50 OSCC lines; for Potency-selectivity expression (PSE) F/B^2: TS x (1/B) x 100, HGEP as normal cells
HGF vs Ca9-22 = details: CC50 HGF / CC50 Ca9-22; cited from earlier work
HSC-2 cells [9] = experiment: Time course of cytotoxicity induction; type: cell-based, human
Summary of the method: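 Pulse-chase in HSC-2 (DMEM, 10% heat-inactivated FBS, 37 °C, 5% CO2). Cells seeded at 2.5 × 10^3/0.1 ml and grown 48 h. Exposed to graded test compound concentrations for varied times, then switched to drug-free medium until 47 h after first addition. Viability by MTT (0.2 mg/ml, 3 h, A540). CC50 from dose–response curve. Triplicates (Exp. I), quadruplicates (Exp. II).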

[10] = Effect of tetraethylammonium or cycloheximide on cytotoxicity; type: cell-based; details: Supplementary Fig. 3
HSC-2 cells [11] = experiment: Fine cell structure under transmission electron microscope; type: cell-based, human; details: 3 h with 3 or 10 μM, compared with control cells
Summary of the method: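 HSC-2 cells were seeded at 5 × 10^5 cells/10 ml and […]. After a medium change, near-confluent cells were exposed 3 h to test compound (0, 3 or 10 μM) and washed in cold PBS. Fixation: 2% glutaraldehyde/0.1 M cacodylate pH 7.4, 1 h, 4 °C, then scraped, pelleted and post-fixed 90 min in 1% OsO4. Dehydrated, Araldite-embedded, thin sections stained with uranyl acetate and lead citrate; TEM at ×5000, 100 kV.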

HSC-2 cells [12] = experiment: Metabolomic analysis; type: cell-based, human
Summary of the method: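 HSC-2 seeded 5 × 10^5 cells/10 ml, grown 48 h, re-fed for 30 min at 37 °C, then treated 3 h with 0, 1, 3 or 10 μM. Trypan-blue cell counts taken. Extraction: mannitol wash, then methanol with internal standards, chloroform/water partition and 5 kDa ultrafiltration. CE-TOFMS run in cation (1 M formic acid) and anion (50 mM ammonium acetate, pH 8.5) modes. One-point external calibration, normalised per cell. Quadruplicates, mean ± S.D., FDR-corrected p.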

HSC-2 cells [13] = experiment: Western blot analysis of apoptosis and autophagy markers; type: cell-based, human
Summary of the method: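 HSC-2 cells treated with or without 10 μM for 4, 7.5 or 23 h. Laemmli whole-cell lysates (5 × 10^4 cells/lane) run on 12% SDS-PAGE and blotted to PVDF. Blocked 1 h in 5% BSA/TBS-Tween (pH 7.6). Primary anti-PARP, anti-caspase-3, anti-LC3 (1:1000) and anti-GAPDH (1:20,000) overnight at 4 °C, then HRP anti-rabbit 1 h at room temperature. Chemiluminescent detection; band densities expressed relative to GAPDH.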

[14] = 3 h, 1, 3 or 10 μM, not significant

O=c1[nH]cc(F)c(=O)[nH]1 [5-FU, 5-fluorouracil, reference compound]
CC50 (HSC-3): 16 µM | CC50 [1]: 24.7 µM | CC50 [2]: > 1000 µM | Tumor-specificity index (TS) D/B [3]: >55.6 | CC50 (HSC-2): 13 µM | CC50 [4]: 18.8 µM | CC50 [5]: > 1000 µM | CC50 (Ca9-22): 29 µM | Potency-selectivity expression (PSE) D/B^2 [6]: >309 | Tumor-specificity index (TS) E/B [7]: 1.4 | Potency-selectivity expression (PSE) E/B^2 [7]: 7.8 | CC50 (HSC-4): 13 µM | CC50 (Pulp cell (HPC)): > 1000 µM | Tumor-specificity index (TS) F/B [8]: 1.0 | Potency-selectivity expression (PSE) F/B^2 [8]: 5.6 | Tumor-specificity index (TS) C/A (HGF vs Ca9-22): >34.5

COc1cccc2c1C(=O)c1c(O)c3c(c(O)c1C2=O)C[C@@](O)(C(=O)CO)C[C@@H]3O[C@H]1C[C@H](N)[C@H](O)[C@H](C)O1 [Doxorubicin, doxorubicin, reference compound]
CC50 (HSC-3): 0.11 µM | CC50 [1]: 1.31 µM | CC50 [2]: 0.87 µM | Tumor-specificity index (TS) D/B [3]: >26.0 | CC50 (HSC-2): 0.12 µM | CC50 [4]: 0.027 µM | CC50 [5]: 0.87 µM | CC50 (Ca9-22): 0.26 µM | Potency-selectivity expression (PSE) D/B^2 [6]: >17333 | Tumor-specificity index (TS) E/B [7]: 8.7 | Potency-selectivity expression (PSE) E/B^2 [7]: 5800 | CC50 (HSC-4): 0.094 µM | CC50 (Pulp cell (HPC)): > 10 µM | Tumor-specificity index (TS) F/B [8]: 0.2 | Potency-selectivity expression (PSE) F/B^2 [8]: 133 | Tumor-specificity index (TS) C/A (HGF vs Ca9-22): 3.3

COc1ccc(/C=C/c2coc3ccc(OC)cc3c2=O)cc1 [compound 4, (E)-6-methoxy-3-(4-methoxystyryl)-4H-chromen-4-one]
CC50 (HSC-3): 7.7 µM | CC50 [1]: 70 µM | CC50 [2]: 229 µM | Tumor-specificity index (TS) D/B [3]: 40.3 | CC50 (HSC-2): 4.4 µM | dead cells produced (HSC-2 cells [9]; higher concentrations, Fig. 2): more than 90% | CC50 [4]: 178 µM | effect of pretreatment with cycloheximide on cytotoxicity [10]: inhibited | CC50 [5]: 150 µM | CC50 (Ca9-22): 4.4 µM | Potency-selectivity expression (PSE) D/B^2 [6]: 630 | Tumor-specificity index (TS) E/B [7]: 10.9 | Potency-selectivity expression (PSE) E/B^2 [7]: 170 | CC50 (HSC-4): 9.2 µM | CC50 (Pulp cell (HPC)): 396 µM | Tumor-specificity index (TS) F/B [8]: 27.8 | Potency-selectivity expression (PSE) F/B^2 [8]: 434 | Tumor-specificity index (TS) C/A (HGF vs Ca9-22): 52.0

COc1ccc2occ(/C=C/c3cc(OC)c(OC)c(OC)c3)c(=O)c2c1 [compound 6, (E)-6-methoxy-3-(3,4,5-trimethoxystyryl)-4H-chromen-4-one]
CC50 (HSC-3): 21 µM | CC50 [1]: 77 µM | CC50 [2]: 544 µM | Tumor-specificity index (TS) D/B [3]: 26.1 | CC50 (HSC-2): 6.8 µM | viable cells left (HSC-2 cells [9]; higher concentrations, Fig. 2): 30% | CC50 [4]: 610 µM | effect of pretreatment with cycloheximide on cytotoxicity [10]: inhibited | CC50 [5]: 190 µM | CC50 (Ca9-22): 10 µM | Potency-selectivity expression (PSE) D/B^2 [6]: 200 | Tumor-specificity index (TS) E/B [7]: 5.9 | Potency-selectivity expression (PSE) E/B^2 [7]: 45 | CC50 (HSC-4): 13 µM | CC50 (Pulp cell (HPC)): 284 µM | Tumor-specificity index (TS) F/B [8]: 46.9 | Potency-selectivity expression (PSE) F/B^2 [8]: 361 | Tumor-specificity index (TS) C/A (HGF vs Ca9-22): 54.4

COc1ccc2occ(/C=C/c3ccc(O)cc3)c(=O)c2c1 [compound 11, (E)-3-(4-hydroxystyryl)-6-methoxy-4H-chromen-4-one]
CC50 (HSC-3): 3.6 µM | mitochondrial vacuolization (HSC-2 cells [11]): mitochondrial vacuolization became prominent | CC50 [1]: 19 µM | CC50 [2]: 67 µM | Tumor-specificity index (TS) D/B [3]: 69.0 | CC50 (HSC-2): 1 µM | CC50 (HSC-2 cells [9]; Homo sapiens, HSC-2, Exp. I, exposure time 21 h, drug-free medium until 47 h): < 1.56 µM | dead cells produced (HSC-2 cells [9]; higher concentrations, Fig. 2): more than 90% | treatment time at which cytotoxicity was triggered (HSC-2 cells [9]; pulse-chase, HSC-2): 3 h | CC50 [4]: > 800 µM | effect of BH blocker (tetraethylammonium) on cytotoxicity [10]: not inhibited | effect of pretreatment with cycloheximide on cytotoxicity [10]: inhibited | CC50 [5]: 74 µM | CC50 (Ca9-22): 2.1 µM | Potency-selectivity expression (PSE) D/B^2 [6]: 3450 | intracellular concentration of 2-oxoglutarate (HSC-2 cells [12]; 3 h, 1, 3 and 10 μM, Fig. 6A): reduced, but not significantly | intracellular concentrations of 4-methyl-2-oxopentanoate, 2-hyroxyglutarate, creatine, 2-oxoisopentanoate (Q < 0.2), glycine and choline (p < 0.05) (HSC-2 cells [12]; 3 h, 1, 3 and 10 μM, Fig. 6A): significantly reduced | intracellular concentrations of diethanolamine and CDP-choline (HSC-2 cells [12]; 3 h, 1, 3 and 10 μM, Fig. 6B): increased, but not significantly | intracellular concentrations of proline, asparagine, DHAP, Ru5P, transcinnamate, γ-butyrobetaine (Q < 0.2) and glutamic acid (p < 0.05) (HSC-2 cells [12]; 3 h, 1, 3 and 10 μM, Fig. 6B): significantly increased | NADH/NAD+ ratio (HSC-2 cells [12]; [14]): minor increase | glycolytic metabolites (glucose-6-phosphate, fructose 6-phosphate, fructose 1,6-bisphospate, 3-phosphoglyceric acid) (HSC-2 cells [12]; [14]): minor increase | intracellular concentration of metabolites in TCA cycle (citrate, cis-aconiate, succinate, fumarate, malate) (HSC-2 cells [12]; [14]): minor reduction | lactate (HSC-2 cells [12]; [14]): minor reduction | polyamine pathway (putrescine, spermidine) (HSC-2 cells [12]; [14]): minor reduction | ratio of AMP/ATP (HSC-2 cells [12]; [14]): minor reduction | ratio of GMP/GTP (HSC-2 cells [12]; [14]): minor reduction | urea cycle (citrullin, arginine, ornithine) (HSC-2 cells [12]; [14]): no change or minor reduction | extracellular concentration of diethanolamine after treatment (HSC-2 cells [12]; culture medium, before treatment 12.1 ± 13.4 μM): 11.8 ± 5.3 µM | Tumor-specificity index (TS) E/B [7]: 9.5 | Potency-selectivity expression (PSE) E/B^2 [7]: 475 | LC3-II expression (autophagy marker) (HSC-2 cells [13]; 10 μM for 4, 7.5 and 23 h): decreased time-dependently to undetectable level | cleaved PARP1 and caspase-3 (apoptosis marker) (HSC-2 cells [13]; 10 μM, 23 h after treatment): appearance of cleaved PARP1 and caspase-3 | full length PARP (HSC-2 cells [13]; 10 μM, 23 h after treatment): loss of full length PARP | type of cell death (HSC-2 cells [13]; 10 μM, HSC-2): induced apoptotic cell death after suppression of autophagy | CC50 (HSC-4): 1.2 µM | CC50 (Pulp cell (HPC)): 272 µM | Tumor-specificity index (TS) F/B [8]: >400 | Potency-selectivity expression (PSE) F/B^2 [8]: >20000 | Tumor-specificity index (TS) C/A (HGF vs Ca9-22): 31.9
